Here are results for 15 compounds from ChEMBL document CHEMBL1145031, “Rational design, synthesis, and structure-activity relationships of novel factor Xa inhibitors: (2-substituted-4-amidinophenyl)pyruvic and -propionic acids” (J Med Chem, 2003).

Where only a bound is given, the exact number is not on record here.

The target in data set [1] is Coagulation factor X (Homo sapiens, UniProt P00742). As to the kind of experiment: Inhibitory activity against Coagulation factor X (fXa). In a few lines: (§1)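 Chromogenic assay at room temperature in pH 8.4 buffer (0.1 M Tris, 0.2 M NaCl, 0.1% PEG-6000, 0.02% Tween20). For fXa, 4.5 nM enzyme with 200 μM S-2222; for thrombin, 1.1 nM enzyme with 100 μM S-2238 (final). Inhibitor and enzyme preincubated 10 min, then substrate added. p-Nitroaniline release read at 405 nm for 16 min. IC50 taken from initial velocities; apparent Ki scaled from IC50 ratios against a standard inhibitor's Ki from a double reciprocal plot.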
Sequence of Coagulation factor X (P00742 41-179 limits assumed): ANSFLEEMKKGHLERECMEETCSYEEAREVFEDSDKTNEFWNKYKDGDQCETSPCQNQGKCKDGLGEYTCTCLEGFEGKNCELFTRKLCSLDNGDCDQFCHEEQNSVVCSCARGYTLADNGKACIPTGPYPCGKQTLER
Sequence of Coagulation factor X (P00742 235-488 limits assumed): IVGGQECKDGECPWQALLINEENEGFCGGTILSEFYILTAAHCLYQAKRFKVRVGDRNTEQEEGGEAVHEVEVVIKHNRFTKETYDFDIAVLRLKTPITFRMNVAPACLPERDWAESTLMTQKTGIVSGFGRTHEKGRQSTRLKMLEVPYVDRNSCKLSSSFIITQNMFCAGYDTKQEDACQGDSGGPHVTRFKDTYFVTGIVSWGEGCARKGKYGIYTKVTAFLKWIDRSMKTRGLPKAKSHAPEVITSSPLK

Data set [2] deals with Prothrombin (Homo sapiens, UniProt P00734). In words: Inhibitory activity against thrombin. In a few lines: as §1
The target of data set [3] is Thrombin and coagulation factor X (Homo sapiens) (UniProt P00734+P00742). In words: Selectivity for factor Xa (fXa) versus thrombin. It is filed as protein assay.
Sequence of Thrombin and coagulation factor X (Homo sapiens) (P00742 whole entry, looked up, other chains not shown): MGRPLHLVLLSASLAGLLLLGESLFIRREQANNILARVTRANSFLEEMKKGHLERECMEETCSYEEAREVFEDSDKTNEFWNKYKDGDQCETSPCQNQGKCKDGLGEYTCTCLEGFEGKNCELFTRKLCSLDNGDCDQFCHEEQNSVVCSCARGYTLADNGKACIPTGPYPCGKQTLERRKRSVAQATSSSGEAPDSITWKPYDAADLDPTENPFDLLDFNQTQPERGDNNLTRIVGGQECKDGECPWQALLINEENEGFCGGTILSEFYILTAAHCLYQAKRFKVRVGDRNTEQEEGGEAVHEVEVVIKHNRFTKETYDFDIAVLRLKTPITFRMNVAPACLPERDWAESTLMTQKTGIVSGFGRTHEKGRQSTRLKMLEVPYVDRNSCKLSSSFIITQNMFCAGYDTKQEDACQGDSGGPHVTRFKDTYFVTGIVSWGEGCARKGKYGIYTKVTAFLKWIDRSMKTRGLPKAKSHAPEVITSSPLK
Data set [4] can be described thus: Oral bioavailability. It counts as ADME, organism-based. As to conditions: eutheria, in vivo. In a few lines:
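Overnight-fasted male cynomolgus monkeys received 10 mg/kg orally by gastric tube, or 0.3 or 1.0 mg/kg intravenously. Saphenous vein blood was drawn into trisodium citrate before dosing and at several times up to 24 h. Plasma drug levels were measured by HPLC.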

The species entered for data set [5] is Homo sapiens. In words: Concentration required to double the prothrombin time(PT) in human plasma was determined. It counts as functional.
Data set [6] has as its system Monkey. In words: Concentration required to double the prothrombin time (PT) in plasma of cynomolgus monkey.

For `N=C(N)c1ccc(C(=O)N[C@@H](COc2cccc(C(=N)N)c2)CC(=O)O)cc1`, the Ki was 0.028 µM in data set [1] and > 1500 µM in data set [2]. Moreover, the Ratio in data set [3] is > 54000.
On the same counts, the results for `N=C(N)c1ccc(C(=O)NCCOc2cc(C(=N)N)ccc2CC(=O)C(=O)O)cc1` are 0.026 µM, 38 µM and 1500.
In turn, `CC(=N)N1CCC(Oc2ccc(C(=O)N[C@@H](COc3cc(C(=N)N)ccc3CC(=O)C(=O)O)CC(=O)O)cc2)CC1` showed a bioavailability in data set [4] of 12%. Also, the Ki stood at 0.011 µM in data set [1] and 540 µM in data set [2]. Moreover, the PT in data set [5] and in data set [6] was 0.38 µM each time. For the same compound, the Ratio in data set [3] was 49000.
For `N=C(N)c1ccc(C(=O)NCCOc2cccc(C(=N)N)c2)cc1`, the Ki was determined as 0.22 µM in data set [1] and 710 µM in data set [2]. Besides, the Ratio in data set [3] stood at 3200.
As to `N=C(N)c1ccc(CCC(=O)O)c(OCCNC(=O)C2CCN(c3ccncc3)CC2)c1`, the bioavailability in data set [4] was 6%. The Ki in data set [1] was 0.043 µM; in data set [2], > 1500 µM. The PT in data set [5] amounted to 0.42 µM; in data set [6], 0.7 µM. The Ratio in data set [3] is > 35000.
Turning to `N=C(N)c1cccc(OCCNC(=O)c2ccccc2)c1`, the Ki in data set [1] came out at 2.8 µM; in data set [2] it was 800 µM. Moreover, the Ratio in data set [3] turned out to be 290.
The like results for `N=C(N)c1ccc(C(=O)N[C@H](COc2cccc(C(=N)N)c2)CC(=O)O)cc1` were, in that order, 0.17 µM, > 1500 µM and > 8800.
The like results for `N=C(N)c1ccc(CC(=O)C(=O)O)c(OC[C@@H](CC(=O)O)NC(=O)C2CCN(c3ccncc3)CC2)c1` were, in that order, 0.018 µM, 680 µM and 38000.
With `CC(=N)N1CCC(Oc2ccc(C(=O)NCCOc3cccc(C(=N)N)c3)cc2)CC1`, the values for the Ki in data set [1] and in data set [2] were 0.17 µM and 440 µM, respectively. For the same compound, the Ratio in data set [3] stood at 2600.
As to `CC(=N)N1CCC(Oc2ccc(C(=O)NCCOc3cc(C(=N)N)ccc3CC(=O)C(=O)O)cc2)CC1`, the Ki was determined as 0.02 µM in data set [1] and 53 µM in data set [2]. Also, the PT was determined as 0.2 µM in data set [5] and 0.12 µM in data set [6]. Further, the Ratio in data set [3] was found to be 2700.
The compound `N=C(N)c1ccc(CC(=O)C(=O)O)c(OCCNC(=O)C2CCN(c3ccncc3)CC2)c1` returned a bioavailability in data set [4] of 12%. Further, the Ki was 0.021 µM in data set [1] and 140 µM in data set [2]. The PT in data set [5] and in data set [6] was 0.22 µM throughout. For the same compound, in data set [3], the Ratio amounted to 6700.
For `CC(=N)N1CCC(Oc2ccc(C(=O)NCCOc3cc(C(=N)N)ccc3CCC(=O)O)cc2)CC1`, the figures for the Ki in data set [1] and in data set [2] were 0.033 µM and > 1500 µM, respectively. Further, in data set [3], the Ratio was > 45000.
The like results for `N=C(N)c1cccc(OCCNC(=O)C2CCN(c3ccncc3)CC2)c1` were, in that order, 0.29 µM, 1000 µM and 3500.
On the same counts, the results for `N=C(N)c1cccc(OCCNC(=O)c2ccc(C(=O)N3CCCC3)cc2)c1` are 0.02 µM, 110 µM and 5500.
The like results for `N=C(N)c1ccc(CC(=O)C(=O)O)c(OCCNC(=O)c2ccc(C(=O)N3CCCC3)cc2)c1` were, in that order, 0.003 µM, 24 µM and 8000.

As usually defined, the Ki is the dissociation constant of the complex between target and ligand, obtained from inhibition or displacement. One may read the bioavailability as dose-corrected exposure relative to a reference, in per cent.
